According to ChEMBL document CHEMBL1157235, “Lupane and oleanane triterpenoids from the cones of Liquidamber styraciflua” (2006):
The source made the active and inactive calls. The calls are words filed in the database; no cut-off is given here.

What was measured:
[1] = tested on: A549; experiment: Cytotoxicity against human A549 cells after 72 hrs by MTT assay; assay type: functional; conditions: A549, 72 h, read-out: ED50 (the source's name)
Outline: (§1)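 Cells were grown in RPMI-1640 with 10% FBS at 37 °C under humidified 5% CO2 and seeded at 1 × 10^4 cells/well with compounds for 72 h. MTT (5 mg/mL stock) was then added for 4 h at 37 °C. Formazan was solubilized with acidic SDS (0.02 N HCl in 20% SDS), and absorbance was read at 570 nm against a 620 nm reference.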

[2] = tested on: P388; experiment: Cytotoxicity against mouse P388 cells after 72 hrs by MTT assay; assay type: functional; conditions: P388, 72 h, read-out: ED50 (the source's name); outline: as §1
[3] = tested on: P388; experiment: Cytotoxicity against mouse P388 cells at 40 uM after 72 hrs by MTT assay; assay type: functional, cell-based
[4] = tested on: A549; experiment: Cytotoxicity against human A549 cells at 40 uM after 72 hrs by MTT assay; assay type: functional, cell-based

SMILES	EC50 [1] [µM]	EC50 [2] [µM]	Activity [3]	Activity [4]
CC(=O)OC[C@]12CC[C@@H](O)C(C)(C)C1CC[C@]1(C)[C@@H]2CC=C2[C@@H]3CC(C)(C)CC[C@]3(C(=O)O)CC[C@]21C (stereo not given in full)	13.3	28.2		
COc1cc([C@@H]2c3cc4c(cc3[C@@H](O[C@@H]3O[C@@H]5CO[C@@H](C)O[C@H]5[C@H](O)[C@H]3O)[C@H]3COC(=O)[C@H]23)OCO4)cc(OC)c1O [ETOPOSIDE]	3.76			
C=C(C)[C@@H]1CC[C@]2(C(=O)O)CC[C@]3(C)[C@H](CC[C@@H]4[C@]56CC[C@@](O)(OC5)C(C)(C)[C@@H]6CC[C@]43C)[C@@H]12	29.9	22.3		
CC1(C)CC[C@]2(C(=O)O)CC[C@]3(C)C(=CC[C@@H]4[C@]56CC[C@@](O)(OC5)C(C)(C)[C@@H]6CC[C@]43C)[C@@H]2C1 [LANTANOLIC ACID]	26.5	24		
CC(=O)[C@@H]1CC[C@]2(C(=O)O)CC[C@]3(C)[C@H](CC[C@@H]4[C@@]5(C)CCC(=O)C(C)(C)[C@@H]5[C@H](O)C[C@]43C)[C@@H]12			inactive	inactive
CC1(C)CC[C@]2(C(=O)O)CC[C@]3(C)C(=CC[C@@H]4[C@@]5(C)CCC(=O)C(C)(C)[C@@H]5[C@H](O)C[C@]43C)[C@@H]2C1	33.5	18.5		
C=C(CO)[C@@H]1CC[C@]2(C(=O)O)CC[C@]3(C)[C@H](CC[C@@H]4[C@@]5(C)CCC(=O)C(C)(C)[C@@H]5[C@H](O)C[C@]43C)[C@@H]12			inactive	inactive
C=C(C)[C@@H]1CC[C@]2(C(=O)O)CC[C@]3(C)[C@@H](CC[C@@H]4[C@@]5(C)CCC(=O)C(C)(C)[C@@H]5[C@H](O)C[C@]43C)[C@@H]12	≥ 40	32.7		
